# Measured values: ChEMBL document CHEMBL1134414, “Synthesis, antitumor cytotoxicity, and DNA-binding of novel N-5,2-di(omega-aminoalkyl)-2,6-dihydropyrazolo[3,4,5-kl]acridine-5-carboxamides” (J Med Chem, 2001)
# System: HT-29
# Experiment: Concentration required to inhibit cell growth by 50% in vitro against Human colon adenocarcinoma cell line
# Assay type: functional, cell-based
# Settings: not given
# In short: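 HT29 cells seeded at 2.5×10^4 cells/mL and exposed to drug continuously for 144 h. Assays run in triplicate.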
row,SMILES,IC50 [µM]
1,COc1ccc2c(c1)-c1nn(CCN3CCCC3)c3ccc(C(=O)NCCN(C)C)c(c13)N2,0.4
2,COc1ccc2c(c1)-c1nn(CCN3CCCCC3)c3ccc(C(=O)NCCN(C)C)c(c13)N2,0.26
3,CN(C)CCNC(=O)c1ccc2c3c(c4cc(N)ccc4nc13)NN2CCN(C)C,0.91
4,O=C(NCCNCCO)c1ccc2c3c(c4ccccc4nc13)NN2CCN1CCCCC1,0.56
5,CN(C)CCNC(=O)c1ccc2c3c(c4cc(O)ccc4nc13)NN2CCN1CCCCC1,0.63
6,CCN(CC)CCNC(=O)c1ccc2c3c(c4ccccc4nc13)NN2CCN(CC)CC,0.41
7,CN(C)CCNC(=O)c1ccc2c3c(c4ccccc4nc13)NN2CCN1CCCCC1,0.21
8,O=C(NCCN1CCCCC1)c1ccc2c3c(c4ccccc4nc13)NN2CCN1CCCCC1,0.45
9,CN(C)CCCNC(=O)c1ccc2c3c(c4ccccc4nc13)NN2CCCN(C)C,2.3
10,CN(C)CCNC(=O)c1ccc2c3c(c4cc([N+](=O)[O-])ccc4nc13)NN2CCN1CCCC1,0.36
11,CN(C)CCNC(=O)c1ccc2c3c(c4cc(O)ccc4nc13)NN2CCN(C)C,0.6
12,CN(C)CCNC(=O)c1ccc2c3c(c4cc(N)ccc4nc13)NN2CCN1CCCCC1,0.17
13,CN(C)CCCNC(=O)c1ccc2c3c(c4ccccc4nc13)NN2CCN(C)C,0.6
14,COc1ccc2c(c1)-c1nn(CCCN(C)C)c3ccc(C(=O)NCCN(C)C)c(c13)N2,0.49
15,CN(C)CCNC(=O)c1ccc2c3c(c4ccccc4nc13)NN2CCN1CCCC1,0.19
16,CN(C)CCCN1Nc2c3cc(O)ccc3nc3c(C(=O)NCCN(C)C)ccc1c23,1.8
17,CN(C)CCCN1Nc2c3ccccc3nc3c(C(=O)NCCN(C)C)ccc1c23,0.25
18,O=C(NCCNCCO)c1ccc2c3c(c4ccccc4nc13)NN2CCN1CCCC1,1.7
19,CN(C)CCNC(=O)c1ccc2c3c(c4cc(O)ccc4nc13)NN2CCN1CCCC1,0.91
20,CN(C)CCNC(=O)c1ccc2c3c(c4ccccc4nc13)NN2CCN(C)C,0.21
21,CN(C)CCN1Nc2c3ccccc3nc3c(C(=O)NCCNCCO)ccc1c23,0.56
22,CN(C)CCN1Nc2c3ccccc3nc3c(C(=O)NCCN)ccc1c23,0.3
23,CN(C)CCNC(=O)c1ccc2c3c(c4cc([N+](=O)[O-])ccc4nc13)NN2CCN1CCCCC1,0.031
24,CN(C)CCNC(=O)c1ccc2c3c(c4cc([N+](=O)[O-])ccc4nc13)NN2CCN(C)C,0.0039
25,COc1ccc2c(c1)-c1nn(CCN(C)C)c3ccc(C(=O)NCCN(C)C)c(c13)N2,0.12

# System: Nucleic Acid
# Experiment: Apparent equilibrium constant for binding to calf thymus DNA by competitive displacement fluorometric assay
# Assay type: functional
# Settings: Bos taurus
row,SMILES,K app [M⁻¹]
1,O=C1c2c(O)ccc(O)c2C(=O)c2c(NCCNCCO)ccc(NCCNCCO)c21,3.41e+08
